Assay results: ChEMBL document CHEMBL1240353 (Antimicrob Agents Chemother, 2010)
Values after ≈ are worked out from the molar mass of the structure shown. Active and inactive are the calls of the source. No cut-off for these calls is given here.

Legend:
[1] = Inhibition of PBP3 in penicillin-resistant Enterococcus faecium D63r membranes assessed as inhibition of fluorescent ampicillin binding after 20 mins at 37 degC
Summary of the method: (§1)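 Competition assay on purified membrane preparations (300 μg protein). Membranes preincubated 20 min at 37°C with increasing β-lactam concentrations, then 1 h at 37°C with saturating 25 μM fluorescent ampicillin. Proteins resolved by SDS-PAGE and fluorography. IC50 is the concentration inhibiting 50% of fluorescent ampicillin labelling relative to a drug-free control.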

[2] = Inhibition of PBP4 in penicillin-resistant Enterococcus faecium D63r membranes assessed as inhibition of fluorescent ampicillin binding after 20 mins at 37 degC; summary of the method: as §1
[3] = test system: Enterococcus faecium; experiment: Antimicrobial activity against penicillin-resistant Enterococcus faecium D63r by microdilution method; format: functional
[4] = Inhibition of PBP2 in penicillin-resistant Enterococcus faecium D63r membranes assessed as inhibition of fluorescent ampicillin binding after 20 mins at 37 degC; summary of the method: as §1
[5] = Inhibition of PBP6 in penicillin-resistant Enterococcus faecium D63r membranes assessed as inhibition of fluorescent ampicillin binding after 20 mins at 37 degC; summary of the method: as §1
[6] = Inhibition of PBP5 in penicillin-resistant Enterococcus faecium D63r membranes assessed as inhibition of fluorescent ampicillin binding after 20 mins at 37 degC; summary of the method: as §1
[7] = Inhibition of PBP1 in penicillin-resistant Enterococcus faecium D63r membranes assessed as inhibition of fluorescent ampicillin binding after 20 mins at 37 degC; summary of the method: as §1
[8] = test system: Enterococcus faecium; experiment: Antimicrobial activity against Enterococcus faecium D63 by microdilution method; format: functional
[9] = Inhibition of PBP6 in wild type Enterococcus faecium D63 membranes assessed as inhibition of fluorescent ampicillin binding after 20 mins at 37 degC; summary of the method: as §1
[10] = test system: Enterococcus faecium; experiment: Antimicrobial activity against Enterococcus faecium D63 assessed as bacterial killing at 4 times MIC by time kill curve method; format: functional, organism-based
Summary of the method: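 Survivors counted at 0, 4 and 24 h of incubation at 37°C by plating serial dilutions (at least 10-fold, to limit carryover).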

[11] = Inhibition of PBP5 in wild type Enterococcus faecium D63 membranes assessed as inhibition of fluorescent ampicillin binding after 20 mins at 37 degC; summary of the method: as §1
[12] = Inhibition of PBP1 in wild type Enterococcus faecium D63 membranes assessed as inhibition of fluorescent ampicillin binding after 20 mins at 37 degC
[13] = test system: Enterococcus faecium; experiment: Antimicrobial activity against penicillin-resistant Enterococcus faecium D63r assessed as bacterial killing at 4 times MIC by time kill curve method; format: functional, organism-based
[14] = Inhibition of PBP3 in wild type Enterococcus faecium D63 membranes assessed as inhibition of fluorescent ampicillin binding after 20 mins at 37 degC
[15] = test system: Staphylococcus aureus; experiment: Inhibition of Staphylococcus aureus PBP2a assessed as rate constant for enzyme acylation by spectrophotometry
[16] = Inhibition of PBP2 in wild type Enterococcus faecium D63 membranes assessed as inhibition of fluorescent ampicillin binding after 20 mins at 37 degC; summary of the method: as §1
[17] = test system: Enterococcus faecium; experiment: Inhibition of Enterococcus faecium low-affinity PBP5fm assessed as rate constant for enzyme acylation by spectrophotometry
Summary of the method: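 Soluble PBP 5fm (N-terminal membrane anchor removed), overproduced and purified without molecular sieve step. β-lactam ring opening followed at 319 nm, 30°C, 10 mM phosphate pH 7.0, 10 μM enzyme, across drug concentrations. Pseudo-first-order ka fitted from absorbance traces. k+2/K taken from slope of ka versus concentration.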

[18] = Inhibition of PBP4 in wild type Enterococcus faecium D63 membranes assessed as inhibition of fluorescent ampicillin binding after 20 mins at 37 degC

SMILES | IC50 [1] [µg/mL] | IC50 [2] [µg/mL] | MIC [3] [µg/mL] | IC50 [4] [µg/mL] | IC50 [5] [µg/mL] | IC50 [6] [µg/mL] | IC50 [7] [µg/mL] | MIC [8] [µg/mL] | IC50 [9] [µg/mL] | inhibition [10] | IC50 [11] [µg/mL] | IC50 [12] [µg/mL] | inhibition [13] | IC50 [14] [µg/mL] | INH [15] [M⁻¹ s⁻¹] | IC50 [16] [µg/mL] | INH [17] [M⁻¹ s⁻¹] | IC50 [18] [µg/mL]
CO/N=C(\C(=O)N[C@@H]1C(=O)N2C(C(=O)[O-])=C(C[N+]3(C)CCCC3)CS[C@H]12)c1csc(N)n1 | 0.5 (≈ 1.04 µM) | > 200 | > 100 | 0.6 (≈ 1.25 µM) | > 50 | > 200 | 1.7 (≈ 3.54 µM) |  |  |  |  |  |  |  |  |  |  | 
CC1(C)S[C@@H]2[C@H](NC(=O)[C@H](N)c3ccccc3)C(=O)N2[C@H]1C(=O)O [AMPICILLIN] |  |  | 125 (≈ 358 µM) |  |  |  |  | 15 (≈ 42.9 µM) |  |  |  |  |  |  |  |  |  | 
CC(C)(O/N=C(\C(=O)N[C@@H]1C(=O)N2C(C(=O)[O-])=C(C[n+]3ccccc3)CS[C@H]12)c1csc(N)n1)C(=O)O [CEFTAZIDIME] | 0.04 (≈ 0.0732 µM) | > 200 | > 100 | 0.5 (≈ 0.915 µM) | > 50 | > 200 | 0.9 (≈ 1.65 µM) |  |  |  |  |  |  |  |  |  |  | 
Nc1nc(/C(=N/O)C(=O)N[C@@H]2C(=O)N3C(C(=O)O)=C(/C=C4\CCN([C@@H]5CCNC5)C4=O)CS[C@H]23)ns1 [CEFTOBIPROLE] | 0.5 (≈ 0.935 µM) | 1.8 (≈ 3.37 µM) | 8 (≈ 15 µM) | 0.2 (≈ 0.374 µM) |  | 1 (≈ 1.87 µM) | 0.7 (≈ 1.31 µM) | 2 (≈ 3.74 µM) | > 16 | Active | 0.7 (≈ 1.31 µM) | 0.6 (≈ 1.12 µM) | Active | 0.6 (≈ 1.12 µM) | 8900 | 0.2 (≈ 0.374 µM) | 110 | 1.5 (≈ 2.81 µM)
CC1(C)S[C@@H]2[C@H](NC(=O)Cc3ccccc3)C(=O)N2[C@H]1C(=O)O [PENICILLIN G] | 0.6 (≈ 1.79 µM) | 8 (≈ 23.9 µM) | 70 (≈ 209 µM) | 0.06 (≈ 0.179 µM) | 2 (≈ 5.98 µM) | 55 (≈ 164 µM) | 1.6 (≈ 4.78 µM) | 5 (≈ 15 µM) | 1.5 (≈ 4.49 µM) | Active | 75 (≈ 224 µM) | 0.9 (≈ 2.69 µM) | Active | 1.3 (≈ 3.89 µM) |  | 0.1 (≈ 0.299 µM) | 15 | 10 (≈ 29.9 µM)
